ChEMBL document CHEMBL1817572, “New, potent, selective, and short-acting peptidic V1a receptor agonists” (J Med Chem, 2011)
Bridge positions count the residues as written; N and C are the ends. Square brackets hold non-standard residues; d marks the D form. Peptide text beside a SMILES is read from it. Ala(2-furyl) = N[C@@H](Cc1ccco1)C(=O)O; Orn(iPr) = CC(C)NCCC[C@H](N)C(=O)O; 2Thi = N[C@@H](Cc1cccs1)C(=O)O; Aad = N[C@@H](CCCC(=O)O)C(=O)O; Orn = NCCC[C@H](N)C(=O)O; Dab = NCC[C@H](N)C(=O)O

Columns and labels:
Rattus norvegicus [1] = assay: Vasoconstriction in Wistar rat assessed as assessed as decay in vasopressive duration of action at 2 nmol/kg, iv bolus measured over 10 sec interval; format: functional
In short: (§1)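 Fasted male Wistar rats (206–340 g) under isoflurane, then thiobutabarbital 150 mg/kg ip, ventilated, 37–38 °C, with carotid pressure and jugular dosing. Dibenamine 1.8 mg/rat iv pretreatment. Sequence: iv boluses (0.5 mL/kg) of heparinized vehicle, then two reference doses of 0.1 nmol/kg, then two test doses; one matches the reference diastolic pressure rise. Relative duration = reference decay rate / test decay rate; mean ± SEM.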

Homo sapiens [2] = species: Homo sapiens; assay: Selectivity ratio of EC50 for human oxytocin receptor to EC50 for human vasopressin V1a receptor
Vasopressin V2 receptor [3] = target: T1, Vasopressin V2 receptor (Homo sapiens, UniProt P30518); assay: Partial agonist activity at recombinant human vasopressin V2 receptor expressed in HEK293 cells by luciferase reporter gene assay; format: functional, cell-based
In short: (§2)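 Same luciferase reporter systems (OT in stable CHO-K1, V1b in stable Flp-In-293, each with transient NFAT-luciferase; V1a in HEK293 with NFAT-luciferase, V2 in HEK293 with CRE-luciferase). Peptides added for 5 h at 37 °C two days post-transfection, luminescence read. Partial agonism means efficacy <70%.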

Vasopressin V2 receptor [4] = target: T1, Vasopressin V2 receptor; assay: Agonist activity at recombinant human vasopressin V2 receptor expressed in HEK293 cells by luciferase reporter gene assay; format: functional, cell-based
Oxytocin receptor = target: T2, Oxytocin receptor (Homo sapiens, UniProt P30559); assay: Agonist activity at human OT receptor expressed in CHO-K1 cells by luciferase reporter gene assay; format: functional, cell-based
T2 sequence (P30559 whole entry): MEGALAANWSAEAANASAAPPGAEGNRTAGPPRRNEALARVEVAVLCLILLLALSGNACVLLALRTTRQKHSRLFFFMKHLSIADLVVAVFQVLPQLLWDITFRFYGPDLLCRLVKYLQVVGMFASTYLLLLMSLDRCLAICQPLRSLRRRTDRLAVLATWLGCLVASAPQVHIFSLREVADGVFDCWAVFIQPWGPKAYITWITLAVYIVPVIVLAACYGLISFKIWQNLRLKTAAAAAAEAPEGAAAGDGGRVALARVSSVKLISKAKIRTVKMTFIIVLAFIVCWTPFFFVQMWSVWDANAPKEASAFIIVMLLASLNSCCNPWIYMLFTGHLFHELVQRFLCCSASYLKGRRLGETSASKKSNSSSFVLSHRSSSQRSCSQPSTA

[5] = target: Vasopressin V1a/V2 (Homo sapiens) (UniProt P30518+P37288); assay: Selectivity ratio of EC50 for human vasopressin V2 receptor to EC50 for human vasopressin V1a receptor
Vasopressin V1a receptor [6] = target: Vasopressin V1a receptor (Rattus norvegicus, UniProt P30560); assay: Agonist activity at recombinant rat vasopressin V1a receptor expressed in HEK293 cells by luciferase reporter gene assay; format: functional, cell-based; settings: read-out: EC50
Vasopressin V1a receptor [7] = target: T3, Vasopressin V1a receptor (Homo sapiens, UniProt P37288); assay: Agonist activity at recombinant human vasopressin V1a receptor expressed in HEK293 cells by luciferase reporter gene assay; format: functional, cell-based; settings: read-out: EC50
Target sequence in this assay (P37288 whole entry): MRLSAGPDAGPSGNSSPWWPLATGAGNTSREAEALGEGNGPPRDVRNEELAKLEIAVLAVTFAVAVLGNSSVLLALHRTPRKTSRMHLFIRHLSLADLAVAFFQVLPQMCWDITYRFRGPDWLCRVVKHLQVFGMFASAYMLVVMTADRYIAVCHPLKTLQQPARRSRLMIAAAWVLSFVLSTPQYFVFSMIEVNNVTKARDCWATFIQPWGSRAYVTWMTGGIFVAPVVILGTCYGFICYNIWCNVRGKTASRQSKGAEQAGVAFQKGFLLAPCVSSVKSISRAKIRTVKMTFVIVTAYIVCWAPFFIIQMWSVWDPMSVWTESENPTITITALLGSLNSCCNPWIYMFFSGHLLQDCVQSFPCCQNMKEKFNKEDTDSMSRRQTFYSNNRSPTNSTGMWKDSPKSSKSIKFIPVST

Homo sapiens [8] = species: Homo sapiens; assay: Selectivity ratio of EC50 for human vasopressin V1b receptor to EC50 for human vasopressin V1a receptor
Vasopressin V1a receptor [9] = target: T3, Vasopressin V1a receptor; assay: Partial agonist activity at recombinant human vasopressin V1a receptor expressed in HEK293 cells by luciferase reporter gene assay; format: functional, cell-based; in short: as §2
Target sequence in this assay (P37288 whole entry, looked up): as the sequence (P37288 whole entry) above

Vasopressin V1b receptor = target: T4, Vasopressin V1b receptor (Homo sapiens, UniProt P47901); assay: Agonist activity at recombinant human vasopressin V1b receptor expressed in Flp-In-293 cells by luciferase reporter gene assay; format: functional, cell-based; settings: read-out: EC50
T4 sequence (P47901 whole entry): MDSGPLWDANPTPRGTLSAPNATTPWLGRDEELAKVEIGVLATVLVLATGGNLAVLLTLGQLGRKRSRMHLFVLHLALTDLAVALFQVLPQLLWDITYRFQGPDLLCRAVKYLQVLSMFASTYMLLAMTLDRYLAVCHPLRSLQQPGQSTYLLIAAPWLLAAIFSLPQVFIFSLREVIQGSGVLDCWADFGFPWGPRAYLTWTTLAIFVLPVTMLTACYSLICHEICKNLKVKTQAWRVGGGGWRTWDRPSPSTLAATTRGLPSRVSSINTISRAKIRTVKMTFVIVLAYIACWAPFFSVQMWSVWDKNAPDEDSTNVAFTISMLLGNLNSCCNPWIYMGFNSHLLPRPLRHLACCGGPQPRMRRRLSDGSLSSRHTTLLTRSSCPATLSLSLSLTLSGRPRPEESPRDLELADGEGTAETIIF
In short: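 Reporter gene assays in HEK293 cells transiently cotransfected with V1a (human or rat) or human V2 receptor vector plus NFAT-luciferase (V1a) or CRE-luciferase (V2) reporter; V1b in Flp-In-293 stably expressing receptor, OT in CHO-K1 stably expressing receptor, both transiently transfected with NFAT-luciferase. Two days post-transfection, peptides added for 5 h at 37 °C, lysis with luciferin, luminescence read.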

Rattus norvegicus [10] = assay: Vasoconstriction in Wistar rat assessed as assessed as decay in vasopressive duration of action at 6 nmol/kg, iv bolus measured over 10 sec interval; format: functional; in short: as §1
Rattus norvegicus [11] = assay: Vasoconstriction in Wistar rat assessed as assessed as decay in vasopressive duration of action at 0.6 nmol/kg, iv bolus measured over 10 sec interval; format: functional; in short: as §1
Rattus norvegicus [12] = assay: Vasoconstriction in Wistar rat assessed as assessed as decay in vasopressive duration of action at 0.1 nmol/kg, iv bolus measured over 10 sec interval; format: functional
Rattus norvegicus [13] = assay: Vasoconstriction in Wistar rat assessed as assessed as decay in vasopressive duration of action at 0.2 nmol/kg, iv bolus measured over 10 sec interval; format: functional
Rattus norvegicus [14] = assay: Vasoconstriction in Wistar rat assessed as decay in vasopressive duration of action at 1 nmol/kg, iv bolus measured over 10 sec interval; format: functional; in short: as §1

Sequence of Vasopressin V1a/V2 (Homo sapiens) (P30518 whole entry, looked up): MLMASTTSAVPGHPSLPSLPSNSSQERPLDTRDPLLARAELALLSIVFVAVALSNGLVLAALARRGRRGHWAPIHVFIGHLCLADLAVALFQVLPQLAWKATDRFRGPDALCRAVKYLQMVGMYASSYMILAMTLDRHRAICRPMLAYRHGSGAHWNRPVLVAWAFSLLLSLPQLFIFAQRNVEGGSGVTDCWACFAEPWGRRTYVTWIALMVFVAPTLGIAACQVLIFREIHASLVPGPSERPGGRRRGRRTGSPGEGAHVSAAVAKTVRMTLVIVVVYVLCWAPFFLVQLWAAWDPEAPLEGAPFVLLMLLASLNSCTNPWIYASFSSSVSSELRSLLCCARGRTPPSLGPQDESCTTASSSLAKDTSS
Sequence of Vasopressin V1a/V2 (Homo sapiens) (P37288 whole entry, looked up): as the sequence (P37288 whole entry) above
T1 sequence (P30518 whole entry): as the sequence (P30518 whole entry, looked up) above
Sequence of Vasopressin V1a receptor (Rattus norvegicus, UniProt P30560) (P30560 whole entry): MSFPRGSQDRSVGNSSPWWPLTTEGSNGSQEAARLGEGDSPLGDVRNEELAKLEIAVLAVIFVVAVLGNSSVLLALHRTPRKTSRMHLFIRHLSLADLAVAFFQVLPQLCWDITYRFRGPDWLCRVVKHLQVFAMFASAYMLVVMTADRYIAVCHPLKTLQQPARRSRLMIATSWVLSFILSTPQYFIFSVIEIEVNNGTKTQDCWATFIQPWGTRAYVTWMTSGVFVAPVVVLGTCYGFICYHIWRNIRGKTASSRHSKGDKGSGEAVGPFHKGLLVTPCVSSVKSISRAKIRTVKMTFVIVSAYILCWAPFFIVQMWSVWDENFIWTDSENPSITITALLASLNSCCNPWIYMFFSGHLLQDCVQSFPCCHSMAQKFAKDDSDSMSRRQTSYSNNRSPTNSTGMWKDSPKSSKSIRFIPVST

| Ratio EC50 (Homo sapiens [2]) | Efficacy (Vasopressin V2 receptor [3]) [%] | EC50 (Vasopressin V2 receptor [4]; read-out: EC50) [nM] | EC50 (Oxytocin receptor; cho-k1, read-out: EC50) [nM] | EC50 (Oxytocin receptor; read-out: pEC50 (converted)) [nM] | Ratio EC50 [5] | EC50 (Vasopressin V1a receptor [6]) [nM] | EC50 (Vasopressin V1a receptor [7]) [nM] | Ratio EC50 (Homo sapiens [8]) | EC50 (Vasopressin V1b receptor) [nM] | EC50 (Vasopressin V2 receptor [4]; hek293, read-out: EC50) [nM] | EC50 (Vasopressin V2 receptor [4]; read-out: pEC50 (converted)) [nM] | EC50 (Oxytocin receptor; read-out: EC50) [nM] | SMILES | Time (Rattus norvegicus [1]) [unitless ratio] | Efficacy (Vasopressin V1a receptor [9]) [%] | Time (Rattus norvegicus [10]) [unitless ratio] | Time (Rattus norvegicus [11]) [unitless ratio] | Time (Rattus norvegicus [12]) [unitless ratio] | Time (Rattus norvegicus [13]) [min] | Time (Rattus norvegicus [14]) [unitless ratio] |
| --- | --- | --- | --- | --- | --- | --- | --- | --- | --- | --- | --- | --- | --- | --- | --- | --- | --- | --- | --- | --- |
| > 11000 | < 70 | 1600 | > 10000 | > 10000 | 1700 | 0.34 | 0.9 | 51 | 46 |  |  |  | CC[C@H](C)[C@@H]1NC(=O)[C@H](Cc2ccccc2)NC(=O)[C@@H](N)CSSC[C@@H](C(=O)N2CCC[C@H]2C(=O)N[C@@H](CCCN)C(=O)NCC(N)=O)NC(=O)[C@H](CC(N)=O)NC(=O)[C@H](CCCC(N)=O)NC1=O (H-CFI[Aad](NH2)NCP[Orn]G-NH2; disulfide 1-6) | 3.4 | < 70 |  |  |  |  |  |
| > 3400 |  |  | > 10000 | > 10000 | > 3400 | 2 | 2.9 | 12 | 37 | > 10000 | > 10000 |  | CC[C@H](C)[C@@H]1NC(=O)[C@H](Cc2ccccc2)NC(=O)[C@@H](N)CSSC[C@@H](C(=O)N2CCC[C@H]2C(=O)N[C@@H](CCN)C(=O)NCC(N)=O)NC(=O)[C@H](CC(N)=O)NC(=O)[C@H](CC(N)=O)NC1=O (H-CFINNCP[Dab]G-NH2; disulfide 1-6) |  |  | 2 |  |  |  |  |
| 150 | < 70 | 390 |  |  | 560 | 0.32 | 0.69 | 530 | 370 |  |  | 110 | CC[C@H](C)[C@@H]1NC(=O)[C@H](Cc2cccs2)NC(=O)[C@@H](N)CSSC[C@@H](C(=O)N2CCC[C@H]2C(=O)N[C@@H](CCCNC(C)C)C(=O)NCC(N)=O)NC(=O)[C@H](CC(N)=O)NC(=O)[C@H](CCC(N)=O)NC1=O (H-C[2Thi]IQNCP[Orn(iPr)]G-NH2; disulfide 1-6) |  |  |  | 2.7 |  |  |  |
|  |  |  |  |  |  |  |  |  | 7.5 |  |  | 71 | NCCC[C@H](NC(=O)[C@@H]1CCCN1C(=O)[C@@H]1CSSC[C@H](N)C(=O)N[C@@H](Cc2ccc(O)cc2)C(=O)N[C@@H](Cc2ccccc2)C(=O)N[C@@H](CCC(N)=O)C(=O)N[C@@H](CC(N)=O)C(=O)N1)C(=O)NCC(N)=O [ORNIPRESSIN] |  |  |  |  | 1.1 |  |  |
| 100 |  | 950 |  |  | 360 | 0.62 | 2.6 | 210 | 570 |  |  | 260 | CC[C@H](C)[C@@H]1NC(=O)[C@H](Cc2ccco2)NC(=O)[C@@H](N)CSSC[C@@H](C(=O)N2CCC[C@H]2C(=O)N[C@@H](CCCNC(C)C)C(=O)NCC(N)=O)NC(=O)[C@H](CC(N)=O)NC(=O)[C@H](CCC(N)=O)NC1=O (H-C[Ala(2-furyl)]IQNCP[Orn(iPr)]G-NH2; disulfide 1-6) |  |  |  |  |  |  | 1.5 |

| SMILES | Ratio EC50 (Homo sapiens [2]) | Efficacy (Vasopressin V2 receptor [3]) [%] | EC50 (Vasopressin V2 receptor [4]; read-out: EC50) [nM] | EC50 (Oxytocin receptor; cho-k1, read-out: EC50) [nM] | EC50 (Oxytocin receptor; read-out: pEC50 (converted)) [nM] | Ratio EC50 [5] | EC50 (Vasopressin V1a receptor [6]) [nM] | EC50 (Vasopressin V1a receptor [7]) [nM] | Ratio EC50 (Homo sapiens [8]) | EC50 (Vasopressin V1b receptor) [nM] | EC50 (Vasopressin V2 receptor [4]; hek293, read-out: EC50) [nM] | EC50 (Vasopressin V2 receptor [4]; read-out: pEC50 (converted)) [nM] | EC50 (Oxytocin receptor; read-out: EC50) [nM] | Time (Rattus norvegicus [1]) [unitless ratio] | Efficacy (Vasopressin V1a receptor [9]) [%] | Time (Rattus norvegicus [10]) [unitless ratio] | Time (Rattus norvegicus [11]) [unitless ratio] | Time (Rattus norvegicus [12]) [unitless ratio] | Time (Rattus norvegicus [13]) [min] | Time (Rattus norvegicus [14]) [unitless ratio] |
| --- | --- | --- | --- | --- | --- | --- | --- | --- | --- | --- | --- | --- | --- | --- | --- | --- | --- | --- | --- | --- |
| CC[C@H](C)[C@@H]1NC(=O)[C@H](Cc2ccccc2)NC(=O)[C@@H](N)CSSC[C@@H](C(=O)N2CCC[C@H]2C(=O)N[C@@H](CCCNC(C)C)C(=O)NCC(N)=O)NC(=O)[C@H](CC(N)=O)NC(=O)[C@H](CCC(N)=O)NC1=O (H-CFIQNCP[Orn(iPr)]G-NH2; disulfide 1-6) | 86 | < 70 | 290 |  |  | 760 | 0.13 | 0.38 | 110 | 44 |  |  | 33 |  | < 70 |  |  |  | 2.3 |  |
